Here are results for 28 molecules from ChEMBL document CHEMBL1130159, “Chlorogenic acid and synthetic chlorogenic acid derivatives: novel inhibitors of hepatic glucose-6-phosphate translocase” (J Med Chem, 1997).

The structures appear in SMILES notation.

One experiment is filed under the species Rattus norvegicus. The experiment can be described thus: Percent inhibition against glucose-6-phosphate hydrolysis in highly intact microsomal preparations obtained from livers of 20-h fasted rats at 0.25 mM. The experiment is classed as functional, microsomes. The following applies: Liver, Microsome. The gist of the method: (§1)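 Intact microsomes from 20-h-fasted male Wistar rat liver; 100 μg protein incubated 10 min at 22 °C with 1 mM glucose 6-phosphate in pH 7.0 sucrose/HEPES buffer, ≤1.25% methanol. Released phosphate measured colorimetrically at 630 nm after background subtraction. Percent inhibition versus vehicle control; representative of at least two independent experiments.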
In the case of `O=C(/C=C/c1ccc(O)cc1)O[C@@H]1CC(C(=O)O)=C[C@@H](O)[C@H]1O`, the inhibition – broadly, the share of the control response that was lost under treatment – was determined as 50%.

A further experiment is filed under the species Rattus norvegicus. Description: Percent inhibition against glucose-6-phosphate hydrolysis in highly intact microsomal preparations obtained from livers of 20-h fasted rats at 1 mM. The experiment is classed as functional, microsomes. The following applies: Liver, Microsome. The gist of the method:
as §1
Take `O=C(/C=C/c1ccc(O)cc1)O[C@@H]1C[C@H](C(=O)O)CC[C@H]1O`: the inhibition is 20%.
Same read-out and setting: the value for `COC(=O)[C@]1(O)C[C@@H](O)[C@@H](O)[C@H](OC(=O)/C=C/c2ccc(O)c(O)c2)C1` was 50%; that for `O=C(/C=C/c1ccc(O)c(O)c1)O[C@@H]1C[C@@](O)(C(=O)O)[C@H](O)[C@@H](O)[C@H]1O` was 10%.
`O=C(/C=C/c1ccc(O)cc1)N[C@@H]1CC(C(=O)O)=C[C@@H](O)[C@H]1O` displayed an inhibition of 15%.
Same read-out and setting: the value for `CCO[C@@]1(C(=O)O)C[C@@H](O)[C@@H](O)[C@H](OC(=O)/C=C/c2ccc(O)cc2)C1` was 38%; that for `O=C(/C=C/c1ccc(O)cc1)O[C@@H]1C[C@](O)(C(=O)O)[C@@H](O)[C@@H](O)[C@H]1O` was 30%.

For the next experiment, the species on record is Rattus norvegicus. Description: Percent inhibition against glucose-6-phosphate hydrolysis in highly intact microsomal preparations obtained from livers of 20-h fasted rats at 0.23 mM. In kind it is functional, microsomes. The following applies: Liver, Microsome. Summed up: as §1
In turn, `O=C(/C=C/c1ccc(O)cc1)O[C@@H]1C[C@H](C(=O)O)C[C@@H](O)[C@H]1O` showed an inhibition of 50%.

Test system in another experiment: not listed separately
Description: Inhibition glucose-6-phosphate hydrolysis in highly intact microsomal preparations obtained from livers of 20-h fasted rats. In kind it is functional, microsomes, Rattus norvegicus, Liver, Microsome.
Conditions: not given
The gist of the method:
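Male Wistar rats (160-180 g), fasted 20 h; liver microsomes by differential centrifugation, intactness usually above 97% (1 mM mannose 6-phosphate). 100 μg protein, 1 mM glucose 6-phosphate, 250 mM sucrose/50 mM HEPES pH 7.0, 10 min, 22 °C, compound 0.1-1000 μM (MeOH stock). Phosphate read at 630 nm, background-corrected; IC50 by nonlinear least-squares; at least two experiments.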
As for `O=C(/C=C/c1ccc(O)cc1)O[C@@H]1C[C@](OCCCc2ccccc2)(C(=O)O)C[C@@H](O)[C@H]1O`, half-maximal inhibition (IC50) was put at 31 µM.
For the molecule `O=C(O[C@@H]1C[C@](OCCCc2ccc(Cl)cc2)(C(=O)O)C[C@@H](O)[C@H]1O)C1CCCCC1`, inhibition was half-maximal at 8.9 µM (IC50). Compared with the last molecule, the IC50 is about 3.5-fold lower.
The same measure, in the same setting: the same measure for `O=C(/C=C/c1ccc(O)cc1)O[C@@H]1C[C@](OCc2ccccc2)(C(=O)O)C[C@@H](O)[C@H]1O`: 190 µM; for `C=Cc1ccc(C(=O)O[C@@H]2C[C@](OCCCc3ccc(Cl)cc3)(C(=O)O)C[C@@H](O)[C@H]2O)cc1`: 1.3 µM.
Same read-out and setting: the same measure for `CO[C@@]1(C(=O)O)C[C@@H](O)[C@@H](O)[C@H](OC(=O)/C=C/c2ccc(O)cc2)C1`: 280 µM; for `O=C(/C=C/c1ccc(O)cc1)O[C@@H]1C[C@](O)(C(=O)O)C[C@@H](O)[C@H]1O`: 250 µM; for `O=C(/C=C/c1cccnc1)O[C@@H]1C[C@](O)(C(=O)O)C[C@@H](O)[C@H]1O`: more than 1000 µM.
On the same count and under the same terms, the same measure for `O=C(/C=C/c1ccc(O)c(O)c1)O[C@@H]1C[C@](O)(C(=O)O)C[C@@H](O)[C@H]1O` [CHLOROGENIC ACID]: 230 µM.
On to `O=C(/C=C/c1ccc(O)cc1)O[C@@H]1C[C@](OCc2cccs2)(C(=O)O)C[C@@H](O)[C@H]1O`, for which the IC50 (in general, the concentration that gives 50% inhibition) is 110 µM.
Still for that read-out and setting: the value for `COc1cccc(CO[C@@]2(C(=O)O)C[C@@H](O)[C@@H](O)[C@H](OC(=O)/C=C/c3ccc(O)cc3)C2)c1` was 47 µM; that for `O=C(/C=C/c1ccc(O)cc1)O[C@@H]1C[C@](OCCCCc2ccc(Cl)cc2)(C(=O)O)C[C@@H](O)[C@H]1O` was 85 µM; that for `O=C(COc1ccccc1)O[C@@H]1C[C@](OCCCc2ccc(Cl)cc2)(C(=O)O)C[C@@H](O)[C@H]1O` was 12 µM.
Still for that read-out and setting: the same measure for `O=C(/C=C/c1ccc(O)cc1)O[C@@H]1C[C@](OCc2ccc(-c3ccccc3)cc2)(C(=O)O)C[C@@H](O)[C@H]1O`: 21 µM.
On the same count and under the same terms, the same measure for `O=C(/C=C/c1ccc(O)cc1)O[C@@H]1C[C@](OCCCc2ccc(Cl)cc2)(C(=O)O)C[C@@H](O)[C@H]1O`: 2.5 µM.
In turn, `O=C(CCc1ccc(O)c(O)c1)O[C@@H]1C[C@](O)(C(=O)O)C[C@@H](O)[C@H]1O` showed an IC50 of 680 µM.
Still for that read-out and setting: the same measure for `C#CCO[C@@]1(C(=O)O)C[C@@H](O)[C@@H](O)[C@H](OC(=O)/C=C/c2ccc(O)cc2)C1`: 230 µM; for `O=C(/C=C/c1ccsc1)O[C@@H]1C[C@](O)(C(=O)O)C[C@@H](O)[C@H]1O`: 380 µM; for `CC(C)CCC(=O)O[C@@H]1C[C@](OCCCc2ccc(Cl)cc2)(C(=O)O)C[C@@H](O)[C@H]1O`: 41 µM.
Same read-out and setting: the value for `O=C(/C=C/c1ccc(O)c(O)c1O)O[C@@H]1C[C@](O)(C(=O)O)C[C@@H](O)[C@H]1O` was 310 µM; that for `O=C(O[C@@H]1C[C@](OCCCc2ccc(Cl)cc2)(C(=O)O)C[C@@H](O)[C@H]1O)c1snnc1-c1ccccc1` was 4.5 µM.
